Experimental data: ChEMBL document CHEMBL3085685, “In vitro and in vivo antileishmanial and trypanocidal studies of new N-benzene- and N-naphthalenesulfonamide derivatives” (J Med Chem, 2013)
Active and inactive are the calls of the source. No cut-off for these calls is given here.

Tests used:
Trypanosoma cruzi [1] = experiment: Trypanocidal activity against intracellular amastigote stage of Trypanosoma cruzi CL-B5 infected in mouse NCTC-929 cells assessed as reduction of parasite load after 7 days by CPRG-based colorimetric analysis
Trypanosoma cruzi [2] = experiment: Trypanocidal activity against bloodstream trypomastigote stage of Trypanosoma cruzi Y infected in BALB/c mouse assessed as reduction of parasitemia at 10 mg/kg/day, ip qd administered for 5 days measured on day 10 post-infection by microscopic analysis relative to control; assay type: functional; set-up: scale not given: the % may be the effect or the level left; conditions: route intraperitoneal
Procedure, shortened: (§1)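 Female BALB/c mice (20–24 g) infected ip with 10^4 Y-strain bloodstream trypomastigotes; only parasitemic animals used. Compounds dissolved in DMSO, freshly diluted in propylene glycol, given ip at 10 mg/kg/day for 5 days from 5 dpi, with an untreated group. Parasitemia counted by Pizzi–Brener in 5 μL tail blood at 5, 8, 10 dpi; mortality checked daily to 30 dpi.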

[3] = Cytotoxicity against mouse NCTC-929 cells assessed as reduction of cell viability after 24 hrs by resazurin dye-based […]
Procedure, shortened: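 NCTC clone 929 fibroblasts in DMEM with 10% FBS and 2 mM L-glutamine, plated at 3 × 10^4 cells/well and grown overnight at 37 °C, 5% CO2. Compounds in fresh medium for 24 h, then 2 mM resazurin solution added for 3 h. Absorbance read at 570 and 595 nm; CC50 taken as 50% viability loss versus untreated cells, by probit analysis.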

Leishmania braziliensis = experiment: Leishmanicidal activity against extracellular promastigote stage of Leishmania braziliensis 2903 assessed as reduction of parasite load after 48 hrs by resazurin dye-based fluorometric analysis; assay type: functional, organism-based; conditions: Leishmania braziliensis, 2903, 48 h; read-out: IC50
Procedure, shortened: (§2)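 Log-phase promastigotes cultured in Schneider's medium with 20% heat-inactivated FBS at 26 °C, 2.5 × 10^5 per well. DMSO-dissolved compounds added as 2-fold serial dilutions, final DMSO ≤0.2% (v/v), 48 h at 26 °C. Growth read by 2.5 mM resazurin stock, fluorescence 535/590 nm. Triplicate; IC50 by probit analysis.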

Trypanosoma cruzi [4] = experiment: Trypanocidal activity against bloodstream trypomastigote stage of Trypanosoma cruzi Y infected in BALB/c mouse assessed as reduction of survival rate at 10 mg/kg/day, ip qd administered for 5 days measured daily until day 30 post-infection; assay type: functional, organism-based
Procedure, shortened: as §1

Leishmania infantum [5] = experiment: Leishmanicidal activity against extracellular promastigote stage of Leishmania infantum MCAN/ES/96/BCN150 assessed as reduction of parasite load after 48 hrs by resazurin dye-based fluorometric analysis; assay type: functional, organism-based; conditions: Leishmania infantum, MCAN/ES/96/BCN150, 48 h; read-out: IC50
Procedure, shortened: as §2

[6] = Cytotoxicity against mouse J774 cells assessed as reduction of cell viability after 24 hrs by resazurin dye-based fluorometric analysis
Procedure, shortened: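 J774 macrophages in RPMI 1640 with 10% heat-inactivated FBS, seeded at 5 × 10^4 cells/well and attached 24 h at 37 °C, 5% CO2. Medium swapped for drug dilutions for 24 h. Then 2.5 mM resazurin stock added for 3 h, fluorescence read at 535 nm excitation / 590 nm emission. Triplicate; CC50 from probit analysis.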

Leishmania infantum [7] = experiment: Leishmanicidal activity against intracellular amastigote stage of Leishmania infantum MCAN/ES/96/BCN150 infected in mouse J774 cells assessed as reduction of parasite load after 48 hrs by resazurin dye-based fluorometric analysis; assay type: functional, organism-based
Procedure, shortened: (§3)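 J774 macrophages (5 × 10^4/well) infected with stationary promastigotes at 1:10, 24 h at 33 °C then 24 h at 37 °C, 5% CO2, and washed free of promastigotes. Then 2-fold serial dilutions in triplicate for 48 h at 37 °C. Cells lysed with RPMI with 0.048% HEPES and 0.006% SDS, transformed in Schneider's 3 days at 26 °C, resazurin 3 h, fluorescence 535/590 nm.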

Leishmania guyanensis = experiment: Leishmanicidal activity against extracellular promastigote stage of Leishmania guyanensis 141/93 assessed as reduction of parasite load after 48 hrs by resazurin dye-based fluorometric analysis; assay type: functional, organism-based; conditions: Leishmania guyanensis, 141/93, 48 h; read-out: IC50
Procedure, shortened: as §2

Leishmania amazonensis [8] = experiment: Leishmanicidal activity against intracellular amastigote stage of Leishmania amazonensis MHOM/Br/79/Maria infected in mouse J774 cells assessed as reduction of parasite load after 48 hrs by resazurin dye-based fluorometric analysis; assay type: functional, organism-based
Procedure, shortened: as §3

Trypanosoma cruzi [9] = experiment: Trypanocidal activity against extracellular epimastigote stage of Trypanosoma cruzi CL-B5 assessed as reduction of parasite load after 72 hrs by CPRG-based colorimetric analysis
Trypanosoma cruzi [10] = experiment: Trypanocidal activity against bloodstream trypomastigote stage of Trypanosoma cruzi Y infected in BALB/c mouse assessed as reduction of parasitemia at 10 mg/kg/day, ip qd administered for 3 days measured on day 8 post-infection by microscopic analysis relative to control; assay type: functional; set-up: scale not given: the % may be the effect or the level left; conditions: route intraperitoneal
Procedure, shortened: as §1

Leishmania amazonensis [11] = experiment: Leishmanicidal activity against extracellular promastigote stage of Leishmania amazonensis MHOM/Br/79/Maria assessed as reduction of parasite load after 48 hrs by resazurin dye-based fluorometric analysis; assay type: functional, organism-based; conditions: Leishmania amazonensis, MHOM/Br/79/Maria, 48 h; read-out: IC50
Procedure, shortened: as §2

[12] = Selectivity index, ratio of CC50 for mouse NCTC-929 cells to IC50 for extracellular epimastigote stage of Trypanosoma cruzi CL-B5; assay type: functional
[13] = Selectivity index, ratio of CC50 for mouse J774 cells to IC50 for extracellular promastigote stage of Leishmania amazonensis MHOM/Br/79/Maria; assay type: functional
Leishmania infantum [14] = experiment: Leishmanicidal activity against promastigote stage of Leishmania infantum MCAN/ES/96/BCN150 infected in BALB/c mouse assessed as reduction of parasite burden in liver at 5 mg/kg, ip qd administered for 5 days measured after 7 days by limiting dilution assay relative to untreated control; assay type: functional
Procedure, shortened: (§4)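 BALB/c mice infected intracardially under pentobarbital anaesthesia with 10^7 stationary L. infantum BCN150 promastigotes. From day 21 post-infection, dosed ip once daily for 5 days in 0.1 mL propylene glycol, with an untreated control group. Killed 7 days later; spleen and liver burdens by limiting dilution and expressed as % reduction versus controls.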

Leishmania infantum [15] = experiment: Leishmanicidal activity against promastigote stage of Leishmania infantum MCAN/ES/96/BCN150 infected in BALB/c mouse assessed as reduction of parasite burden in spleen at 5 mg/kg, ip qd administered for 5 days measured after 7 days by limiting dilution assay relative to untreated control; assay type: functional; set-up: scale not given: the % may be the effect or the level left
Procedure, shortened: as §4

[16] = Selectivity index, ratio of CC50 for mouse J774 cells to IC50 for extracellular promastigote stage of Leishmania infantum MCAN/ES/96/BCN150; assay type: functional
Leishmania infantum [17] = experiment: Antileishmanial activity against promastigote stage of Leishmania infantum assessed as disappearance of kinetoplast DNA at IC50 after 48 hrs by propidium iodide staining-based confocal laser scanning microscopic analysis; assay type: functional, organism-based
Mus musculus [18] = experiment: Toxicity in BALB/c mouse infected with promastigote stage of Leishmania infantum MCAN/ES/96/BCN150 assessed as appearance of hyperactivity with local skin irritation at 5 mg/kg, ip qd administered for 5 days; assay type: organism-based; set-up: dose 5 mg/kg, route intraperitoneal; conditions: in vivo, 120 h
Procedure, shortened: as §4

Leishmania infantum [19] = experiment: Binding affinity to beta-tubulin in promastigote stage of Leishmania infantum assessed as structure disorganization at IC50 after 24 to 48 hrs by confocal laser scanning microscopic analysis
Leishmania infantum [20] = experiment: Antileishmanial activity against promastigote stage of Leishmania infantum assessed as induction of apoptosis at IC50 after 48 hrs by propidium iodide staining-based confocal laser scanning microscopic analysis; assay type: functional, organism-based
Leishmania infantum [21] = experiment: Antileishmanial activity against promastigote stage of Leishmania infantum assessed as alteration in nuclear DNA at IC50 after 48 hrs by propidium iodide staining-based confocal laser scanning microscopic analysis; assay type: functional, organism-based
Leishmania infantum [22] = experiment: Binding affinity to beta-tubulin in promastigote stage of Leishmania infantum assessed as structure disorganization at IC50 after 48 hrs by confocal laser scanning microscopic analysis
Leishmania infantum [23] = experiment: Leishmanicidal activity against promastigote stage of Leishmania infantum MCAN/ES/96/BCN150 infected in BALB/c mouse assessed as reduction of parasite burden in liver at 10 mg/kg, ip qd administered for 5 days measured after 7 days by limiting dilution assay relative to untreated control; assay type: functional; set-up: scale not given: the % may be the effect or the level left; conditions: route intraperitoneal
Procedure, shortened: as §4

[24] = Selectivity index, ratio of CC50 for mouse J774 cells to IC50 for extracellular promastigote stage of Leishmania guyanensis 141/93; assay type: functional
Mus musculus [25] = experiment: Toxicity in BALB/c mouse infected with promastigote stage of Leishmania infantum MCAN/ES/96/BCN150 assessed as hair loss at 10 mg/kg, ip qd administered for 5 days; assay type: organism-based; set-up: dose 10 mg/kg, route intraperitoneal; conditions: in vivo, 120 h
Procedure, shortened: as §4

Mus musculus [26] = experiment: Toxicity in BALB/c mouse infected with promastigote stage of Leishmania infantum MCAN/ES/96/BCN150 assessed as gross weight loss at 10 mg/kg, ip qd administered for 5 days; assay type: organism-based; set-up: dose 10 mg/kg, route intraperitoneal; conditions: in vivo, 120 h
Procedure, shortened: as §4

Leishmania infantum [27] = experiment: Leishmanicidal activity against promastigote stage of Leishmania infantum MCAN/ES/96/BCN150 infected in BALB/c mouse assessed as reduction of parasite burden in spleen at 10 mg/kg, ip qd administered for 5 days measured after 7 days by limiting dilution assay relative to untreated control; assay type: functional; set-up: scale not given: the % may be the effect or the level left; conditions: route intraperitoneal
Procedure, shortened: as §4

Leishmania infantum [28] = experiment: Antileishmanial activity against promastigote stage of Leishmania infantum assessed as alteration in kinetoplast DNA at IC50 after 48 hrs by propidium iodide staining-based confocal laser scanning microscopic analysis; assay type: functional, organism-based
[29] = Trypanosoma cruzi, CL-B5, NCTC-929, 168 h, read-out: IC50
[30] = Trypanosoma cruzi, CL-B5, 72 h, read-out: IC50
[31] = Leishmania infantum, MCAN/ES/96/BCN150, J774, 48 h, read-out: IC50
[32] = Leishmania amazonensis, MHOM/Br/79/Maria, J774, 48 h, read-out: IC50

Structure (SMILES)	IC50 (Trypanosoma cruzi [1]; [29])	Activity (Trypanosoma cruzi [2])	CC50 at 24 h [3]	IC50 (Leishmania braziliensis)	Activity (Trypanosoma cruzi [4])	IC50 (Leishmania infantum [5])	CC50 at 24 h [6]	IC50 (Leishmania guyanensis)	IC50 (Trypanosoma cruzi [9]; [30])	Activity (Trypanosoma cruzi [10])	IC50 (Leishmania amazonensis [11])	Ratio CC50/IC50 [12]	IC50 (Trypanosoma cruzi [1]; nctc-929)	IC50 (Leishmania infantum [7]; [31])	Ratio CC50/IC50 [13]	IC50 (Leishmania amazonensis [8]; [32])	Activity (Leishmania infantum [14])	Activity (Leishmania infantum [15]; route intraperitoneal)	IC50 (Trypanosoma cruzi [9])	Ratio CC50/IC50 [16]	also measured
O=S(=O)(Nc1ccc2c[nH]nc2c1)c1ccc(Cl)cc1	12.3 µM	14%	211 µM	35.6 µM	inactive	43.5 µM	≥ 300 µM	46.1 µM	25.9 µM	-10%	59.1 µM	>9.9	–	–	–	–	–	–	–	–	IC50 (Leishmania infantum [7]; j774): Not Active; IC50 (Leishmania amazonensis [8]; j774): Not Active
O=S(=O)(Nc1ccc2ncsc2c1)c1ccccc1	–	–	–	30.6 µM	–	18.4 µM	≥ 300 µM	23.7 µM	–	–	82.6 µM	–	Not Active	39.2 µM	>3.1	77.5 µM	inactive	53.51%	Not Active	> 13.9	–
CC1CCCN(S(=O)(=O)c2cccc3ccccc23)C1 (stereo unspecified)	–	–	–	9.9 µM	–	6.7 µM	≥ 300 µM	7.2 µM	–	–	24.6 µM	–	Not Active	7.1 µM	>10.4	18 µM	inactive	80.17%	Not Active	> 38.2	Activity (Leishmania infantum [17]): Active; Activity (Mus musculus [18]): Toxic; Activity (Leishmania infantum [19]): Active; Activity (Leishmania infantum [20]): Active
O=S(=O)(Nc1ccc2cn[nH]c2c1)c1ccc(F)cc1	28.5 µM	44%	223 µM	88.8 µM	inactive	94.8 µM	≥ 300 µM	96.3 µM	1.3 µM	-50%	108 µM	>196.9	–	–	–	–	–	–	–	–	IC50 (Leishmania infantum [7]; j774): Not Active; IC50 (Leishmania amazonensis [8]; j774): Not Active
O=S(=O)(Nc1ccc2[nH]ncc2c1)c1ccccc1	–	–	–	40.3 µM	–	37.3 µM	≥ 300 µM	47.9 µM	–	–	38.7 µM	–	Not Active	83.2 µM	–	30.8 µM	–	55.5%	Not Active	> 6.9	Activity (Leishmania infantum [21]): inactive; Activity (Leishmania infantum [22]): Active; Activity (Leishmania infantum [23]): 97.57%; Activity (Leishmania infantum [14]; route intraperitoneal): 78.9%; Ratio CC50/IC50 [24]: >5.3; Activity (Mus musculus [25]): Non-toxic; Activity (Mus musculus [26]): Non-toxic; Activity (Leishmania infantum [27]): 96.34%; Activity (Leishmania infantum [28]): inactive
O=S(=O)(Nc1cccc2cnccc12)c1cccc2ccccc12	141 µM	60%	187 µM	23 µM	Active	20.3 µM	≥ 300 µM	15.8 µM	97.6 µM	72%	24.5 µM	>1.9	–	23 µM	>10.4	42.9 µM	inactive	–	–	–	Activity (Leishmania infantum [15]): inactive; Ratio CC50/IC50 [24]: > 16.2
